Published values collected from several papers.
In brackets after ≈: the same amount, converted by molar mass.

CCOC(=O)c1nnn(-c2cccc(NC(=O)Nc3ccc(Cl)c(Cl)c3)c2)c1C — MIC (Escherichia coli; microbial growth, broth dilution; ATCC25922): > 64 µg/mL
C=CCn1c(-c2ccc(Cl)cc2)nc2ccc(C)cc21 — MIC (Staphylococcus aureus; microbial growth, broth dilution; ATCC43300 MRSA; drug-resistant strain): 32 µg/mL (≈ 113 µM)
CSc1ncnc2c1ncn2[C@@H]1O[C@H](CO)[C@@H](O)[C@H]1O — IC50 (Severe acute respiratory syndrome coronavirus; plaque formation, inhibitor; Vero C1008): > 300 µM
COC(=O)c1cc(-c2cccc(NC(=S)Nc3ccc(OC)cc3)c2)on1 — MIC (Escherichia coli; microbial growth, broth dilution; ATCC25922): > 64 µg/mL
c1ccc2[nH]c(-c3ccc4c(c3)OCO4)nc2c1 — MIC (Staphylococcus aureus; microbial growth, broth dilution; ATCC43300 MRSA; drug-resistant strain): 256 µg/mL (≈ 1070 µM)
c1cc2c(ccc3c4c([nH]c32)CCCC4)cn1 — IC50 (MDA-MB-468; cell growth or viability, MTT): 7.9 µM
OCC(CO)CCn1cnc2c(Cl)ncnc21 — IC50 (Severe acute respiratory syndrome coronavirus; plaque formation, inhibitor; Vero C1008): > 300 µM
C[C@]12CCC(=O)C(O)=C1CC[C@@H]1[C@@H]2CC[C@]2(C)C(=O)CC[C@@H]12 — IC50 (HN-6; cell growth or viability; 72 h): > 20 µM
Cc1ccc2nc(-c3ccc([N+](=O)[O-])cc3)n(Cc3ccccc3)c2c1 — MIC (Staphylococcus aureus; microbial growth, broth dilution; ATCC43300 MRSA; drug-resistant strain): 16 µg/mL (≈ 46.6 µM)
O=C(NCCc1c[nH]c2ccccc12)C(=O)c1cn(Cc2ccc(Cl)cc2)c2ccc(Br)cc12 — IC50 (C4-2; cell growth or viability, MTT): > 100 µM
Cc1ccc2[nH]c3c(c2c1)CCCC3NCCc1ccc(Br)cc1 (stereo not shown) — MIC (Micrococcus luteus; microbial growth, broth dilution; DSM1790): 2 µg/mL (≈ 5.22 µM)
Cc1ccc2nc(-c3ccc([N+](=O)[O-])cc3)n(Cc3ccccc3Cl)c2c1 — MIC (Staphylococcus aureus; microbial growth, broth dilution; ATCC43300 MRSA; drug-resistant strain): 64 µg/mL (≈ 169 µM)
COC(=O)c1cc(-c2cccc(NC(=S)Nc3ccc(F)cc3)c2)on1 — MIC (Escherichia coli; microbial growth, broth dilution; ATCC25922): > 64 µg/mL
OCC1CC(n2cnc3c(Cl)ncnc32)C1CO (stereo not shown) — IC50 (Severe acute respiratory syndrome coronavirus; plaque formation, inhibitor; Vero C1008): > 300 µM
Cc1ccc2nc(-c3ccc(F)cc3)[nH]c2c1 — MIC (Staphylococcus aureus; microbial growth, broth dilution; ATCC43300 MRSA; drug-resistant strain): 128 µg/mL (≈ 566 µM)
COC(=O)c1cc(-c2cccc(NC(=S)Nc3ccc([N+](=O)[O-])cc3)c2)on1 — MIC (Escherichia coli; microbial growth, broth dilution; ATCC25922): > 64 µg/mL
OC[C@H]1O[C@@H](n2cnc3c(Cl)ncnc32)C[C@@H]1O — IC50 (Severe acute respiratory syndrome coronavirus; plaque formation, inhibitor; Vero C1008): > 300 µM
COC(=O)c1cc(-c2cccc(NC(=O)NCc3ccccc3)c2)on1 — MIC (Escherichia coli; microbial growth, broth dilution; ATCC25922): > 64 µg/mL
Clc1ccc(-c2nc3ccccc3n2Cc2ccccc2)cc1 — MIC (Staphylococcus aureus; microbial growth, broth dilution; ATCC43300 MRSA; drug-resistant strain): 256 µg/mL (≈ 803 µM)
COC(=O)c1cc(-c2cccc(NC(=O)Nc3cccc(F)c3)c2)on1 — MIC (Escherichia coli; microbial growth, broth dilution; ATCC25922): > 64 µg/mL
Nc1ncnc2c([C@@H]3N[C@H](CO)[C@@H](O)[C@H]3O)c[nH]c12 — inhibition (Severe acute respiratory syndrome coronavirus; viral replication, inhibitor; Vero 76; 3 µM): 0%
COC(=O)c1cc(-c2cccc(NC(=S)Nc3ccc(C#N)cc3)c2)on1 — MIC (Escherichia coli; microbial growth, broth dilution; ATCC25922): > 64 µg/mL
O=C(NCCc1c[nH]c2ccccc12)C(=O)c1cn(Cc2ccc(F)cc2)c2ccccc12 — IC50 (C4-2; cell growth or viability, MTT): > 100 µM
Cc1ccc2nc(-c3cc(Br)ccc3O)[nH]c2c1 — MIC (Staphylococcus aureus; microbial growth, broth dilution; ATCC43300 MRSA; drug-resistant strain): 128 µg/mL (≈ 422 µM)
COC(=O)c1cc(-c2cccc(NC(=S)Nc3ccccc3)c2)on1 — MIC (Escherichia coli; microbial growth, broth dilution; ATCC25922): > 64 µg/mL
